In one series the test system is dengue virus type 3. Put plainly: Antiviral activity against Dengue virus 3 MY22366 infected in human A549 cells by CFI assay. In kind it is functional, organism-based. A digest of the protocol: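 CFI assay: A549 cells seeded 2 × 10^4/well, infected next day (MOI 0.3 for DENV-2) with compound-virus mixture for 1 h, then refed with compound-containing medium. On day 2 cells were methanol-fixed at 4°C and intracellular E protein detected by ELISA (4G2 primary, HRP anti-mouse secondary). EC50 is the average of two independent experiments.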

For series [1], the system named is dengue virus type 2. Nature of the series: Antiviral activity against Dengue virus 2 NGC infected in human PBMC cells by plaque assay. The series is classed as functional, organism-based.
The next series deals with Mus musculus. Nature of the series: Oral bioavailability in CD-1 mouse assessed as NITD449 level at 24.2 mg/kg by LC-MS-MS analysis. In kind it is ADME, organism-based. To be noted: in vivo. The gist of the method: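 Female CD-1 mice given the prodrug orally, formulated in 10% ethanol, 30% PEG 400, 60% D5W. Blood from three animals at 0.08, 0.25, 0.5, 1, 2, 4, 8, 16, 24 h; heparinized plasma extracted with acetonitrile-methanol-acetic acid. Parent nucleoside was quantified by LC-MS-MS (MRM, LLOQ 9.2 ng/ml) and noncompartmental analysis was run. F = dose-corrected AUC p.o./AUC i.v., with i.v. parent at 5 mg/kg.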

The subject of series [2] is Rattus norvegicus. Nature of the series: Tmax in Wistar rat assessed as NITD449 level at 26.5 mg/kg, po by LC-MS-MS analysis. Further details: dose 26.5 mg/kg, route oral. The series is classed as ADME, organism-based. Particulars: in vivo. The gist of the method: (§1)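 Female Wistar rats, fasted overnight until 4 h postdose, given the prodrug orally in 10% ethanol, 30% PEG 400, 60% D5W. Serial blood from groups of three at 0.17–48 h. Parent nucleoside in plasma was measured by LC-MS-MS (LLOQ 9.2 ng/ml) with noncompartmental analysis. F was corrected for dose against parent i.v. at 5.9 mg/kg.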

The test system of series [3] is Rattus norvegicus. Nature of the series: Oral bioavailability in Wistar rat assessed as NITD449 level at 26.5 mg/kg by LC-MS-MS analysis. In kind it is ADME, organism-based. To be noted: in vivo. A digest of the protocol:
as §1

Series [4] concerns Rattus norvegicus. Nature of the series: AUC (0 to infinity) in Wistar rat assessed as NITD449 level at 84.1 mg/kg, po by LC-MS-MS analysis. In kind it is ADME, organism-based, Plasma. Further details: time infinity, dose 84.1 mg/kg, route oral. Particulars: in vivo. The gist of the method: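 Fasted female Wistar rats were dosed orally with the prodrug in 20% solutol HS15, 30% PEG 300, 50% 100 mM citrate pH 3. Groups of three were serially bled 0.17–48 h. Plasma parent levels came from LC-MS-MS (MRM, LLOQ 9.2 ng/ml) and noncompartmental modeling. F used dose-corrected AUC versus parent i.v. at 5.9 mg/kg.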

Series [5] has as its system dengue virus type 2. Nature of the series: Antiviral activity against Dengue virus 2 NGC infected in african green monkey Vero cells after 48 hrs by plaque assay. The series is classed as functional, organism-based. The gist of the method:
(§2)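 Titer reduction: Vero cells (4 × 10^5/well) infected 24 h after seeding at MOI 0.1 and treated immediately with compound. Culture medium was collected 48 h postinfection and titered by plaque assay; n = 3, mean ± SD.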

Series [6] has as its system dengue virus type 2. Put plainly: Antiviral activity against Dengue virus 2 NGC infected in african green monkey Vero cells at 12.5 uM after 48 hrs by plaque assay. The series is classed as functional. A digest of the protocol: as §2
The test system of a further series is Yellow fever virus. Nature of the series: Antiviral activity against Yellow fever virus 17D infected in african green monkey Vero cells at 12.5 uM after 48 hrs by plaque assay. In kind it is functional.
Series [7] concerns dengue virus type 2. Put plainly: Antiviral activity against Dengue virus-2 NGC infected in hamsters BHK21 cells assessed as inhibition of viral RNA synthesis at 1 uM after 24 to 40 hrs of infection by luciferase assay. Particulars: BHK-21. In kind it is functional, organism-based. The gist of the method:
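DENV-2 luciferase replicon (structural genes deleted) RNA was electroporated into BHK-21 cells, then cells were immediately incubated with compound. Luciferase was read at time points. Signals at 2–4 h p.t. reflect input translation and at 24–40 h p.t. reflect RNA synthesis; n = 3, mean ± SD.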

For series [8], the system named is Rattus norvegicus. Put plainly: Toxicity in Wistar rat at 10 mg/kg/day, po for 2 weeks. In kind it is organism-based. Further details: route oral. To be noted: in vivo, 336 h. A digest of the protocol: (§3)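 Male Wistar rats, 10 weeks old, dosed orally daily for 2 weeks; five per dose group. Clinical signs, body weight and mortality were monitored.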
Series [9] has as its system Rattus norvegicus. Put plainly: Toxicity in Wistar rat at 30 mg/kg/day, po for 2 weeks. The series is classed as organism-based. Further details: route oral. Particulars: in vivo, 336 h. The gist of the method: as §3
Series [10] deals with Rattus norvegicus. Put plainly: Toxicity in Wistar rat at 75 mg/kg/day, po for 2 weeks. The series is classed as organism-based. Further details: route oral. To be noted: in vivo, 336 h. A digest of the protocol: as §3

Activity calls are given as the source filed them. The calls are words filed in the database; no cut-off is given here.

Usually EC50 stands for the concentration that produces a half-maximal response. By Tmax is commonly meant the time from dosing to the highest level. As usually defined, the AUC is the area under the concentration-time curve, a measure of exposure.

For the compound `C#C[C@@]1(O)[C@H](OC(=O)C(C)C)[C@@H](COC(=O)C(C)C)O[C@H]1n1cc(C(N)=O)c2c(N)ncnc21`, the EC50 in the series on dengue virus type 3 worked out at 540 nM; in the series on dengue virus type 2 [1] it was 100 nM. Further, the figures for the F in the series with Mus musculus and in the series with Rattus norvegicus [3] were 32% and 13%, respectively. Besides, the Tmax in the series on Rattus norvegicus [2] was determined as 30 min. For the same compound, the AUC in the series on Rattus norvegicus [4] came to 33.5 µM·h. In addition, the outcome in the series on dengue virus type 2 [5] and in the series with dengue virus type 2 [7] was Active. Moreover, the “fold change (FC)” value stood at 1000 with dengue virus type 2 [6] and 100 in the series on Yellow fever virus. For the same compound, the figures for the Activity result in the series with Rattus norvegicus [8], with Rattus norvegicus [9] and with Rattus norvegicus [10] were “Non-toxic”, “Toxic” and “Toxic”, respectively.

These data come from ChEMBL document CHEMBL1629704, “Inhibition of dengue virus by an ester prodrug of an adenosine analog” (Antimicrob Agents Chemother, 2010).
